Results on twelve molecules are retold here after PubChem BioAssay.

A short description of assay [1]: inhibitors of TNFa-induced NFkB p65 translocation, primary screen, imaging, HUVEC, MLSMR starter and 10KST1 sets (AID 438;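 active = inhibition above 20% together with a positive visual image hit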;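 also: compound added about 3h40 before a 20 min TNFalpha stimulation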;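 as to inhibition: signal is the nuclear over cytoplasmic p65 intensity ratio per well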). Conditions: HUVEC TNFa-induced p65 nuclear translocation; cell count: measured here: nuclei count (cytotoxicity indicator), at 2.08 µM; inhibition: at 2 µM, stronger effect = higher value, 0% TNFa-plus-vehicle, 100% no-TNFa wells.
Assay [2] can be described thus: reduction of polyQ htt aggregates in cells – imaging, exon1htt(103Q)mCFP cells, high-content imaging, primary screen (AID 483;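 active = visual image review flags a hit and inhibition of aggregation exceeds 20%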;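 also: compound exposure lasted 3 days before fixation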;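 as to nuclei count: percent of the per-plate median nuclei count of sample wells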). The settings on record: exon1htt(103Q)mCFP cell line, aggregate imaging, at 2 µM; inhibition of aggregation: stronger effect = higher value; nuclei count: measured here: cell count, toxicity.
A short description of assay [3]: endothelial E-selectin expression blockers – imaging, HUVEC, immunofluorescence, MLSMR starter and 10KST1 sets, primary screen (AID 487).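 As to inhibition: signal is fraction of cell area covered by stained E-selectin grains.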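 As to nuclei count: 100% = median nuclei count of all wells on the same plate.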 Conditions: HUVEC TNFalpha-induced E-selectin immunofluorescence imaging, at 2 µM; inhibition: stronger effect = higher value; nuclei count: measured here: cell number, toxicity.
Assay [4] addresses Voltage-gated potassium channel subunit beta-2 (Rattus norvegicus) (UniProt P62483). Nature of the assay: inhibitors of rat Kvbeta2 reductase activity – biochemical, NADPH fluorescence, primary screen (AID 622;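 active = fluorescence slope higher than the sample average by over 3 SD, cut at about -0.22 in these data, passing the limit was not always enough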;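 also: slope of raw intensity against log time taken from 70 to 1610 s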). The settings on record: recombinant KvBeta, 4-cyanobenzaldehyde reduction, at 10 µM, stronger effect = higher value.
Assay [5] shares this target. Kind of assay: enhancers of rat Kvbeta2 NADPH turnover – biochemical, NADPH fluorescence, primary screen (AID 623;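 active = NADPH fluorescence slope more negative than the mean of all samples by about 3 SD, 99.7% confidence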;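 also: fluorescence intensity change per second fitted from 20 to 320 s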). The settings on record: Recombinant KvBeta, NADPH fluorescence decrease slope, 10 min; at 10 µM; stronger effect = lower value.
Assay [6] deals with Muscarinic acetylcholine receptor M4 (Homo sapiens) (UniProt P08173). Nature of the assay: M4-linked GIRK flux change, two-sided – cell-based, HEK293 M4/GIRK, thallium flux, BTC-AM, M4 allosteric agonist project, primary screen (AID 625;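 active = fluorescence slope after compound addition differing from the mean of all tested samples at 99.7% confidence, mostly higher but some lower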;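 also: thallium influx through GIRK channels coupled to M4 in HEK293 cells with BTC-AM dye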). The settings on record: at 10 µM, actives lie on both sides. The method, boiled down: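 Material: HEK293 cells with M4 receptor and GIRK channels; Times: cells overnight at 37 °C, BTC-AM loading 1 h, reads 2 min total; Technique: kinetic BTC-AM fluorescence sampled at 1 Hz, 10 s pre-addition baseline; Read-out basis: slope over 15–24 s of trace normalized to starting intensity; Controls: carbachol positive, DMSO negative.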
Chain of Muscarinic acetylcholine receptor M4 (Homo sapiens) (P08173 whole entry, looked up): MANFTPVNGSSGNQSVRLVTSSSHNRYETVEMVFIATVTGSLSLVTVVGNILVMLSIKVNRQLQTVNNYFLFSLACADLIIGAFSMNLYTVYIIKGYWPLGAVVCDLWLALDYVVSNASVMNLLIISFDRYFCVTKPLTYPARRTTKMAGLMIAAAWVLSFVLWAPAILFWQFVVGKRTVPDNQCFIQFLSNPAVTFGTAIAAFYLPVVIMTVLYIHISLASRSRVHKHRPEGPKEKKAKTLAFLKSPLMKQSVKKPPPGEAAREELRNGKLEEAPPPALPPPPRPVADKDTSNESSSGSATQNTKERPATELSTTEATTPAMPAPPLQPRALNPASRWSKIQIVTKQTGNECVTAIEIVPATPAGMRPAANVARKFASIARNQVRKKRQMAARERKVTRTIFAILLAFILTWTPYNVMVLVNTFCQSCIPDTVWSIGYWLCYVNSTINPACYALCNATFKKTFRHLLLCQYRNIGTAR

Assay [7] in a line: blockers of RIG-like receptor reporter activation – cell-based, Sendai virus stimulus, luciferase, 10K MLSCN set, TLR/RLR signaling modifier project, primary screen (AID 602276;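 active = inhibition at or above 50% at 10 µM; inactive = inhibition below 50%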;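 also: firefly luciferase from ISG56 promoter only with Renilla not read in this screen; 0% = Sendai virus plus DMSO and 100% = medium plus DMSO without virus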). The settings on record: HEK293 RL24 IRF3 luciferase reporter, at 10 µM, stronger effect = higher value. A general note: A reporter such as luciferase makes a cellular process visible.
A short description of assay [8]: TLR3 IRF3 reporter activation blockers – cell-based, poly I:C stimulus, luciferase, 10K MLSCN set, primary screen (AID 602277;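 active = inhibition of the reporter signal at or above 50%; inactive = inhibition below 50%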). The settings on record: HEK293-TLR3 RL24 IRF3 luciferase reporter, at 10 µM, stronger effect = higher value.

Molecules are shown by their SMILES. The source made the active and inactive calls.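 The calls were made as follows, unless noted: active = visually confirmed hit in the image check and inhibition above 20%; inconclusive = visually confirmed hit but inhibition not above 20%; inactive = no visual hit in the image check.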

Chain of Voltage-gated potassium channel subunit beta-2 (Rattus norvegicus) (P62483 whole entry, looked up): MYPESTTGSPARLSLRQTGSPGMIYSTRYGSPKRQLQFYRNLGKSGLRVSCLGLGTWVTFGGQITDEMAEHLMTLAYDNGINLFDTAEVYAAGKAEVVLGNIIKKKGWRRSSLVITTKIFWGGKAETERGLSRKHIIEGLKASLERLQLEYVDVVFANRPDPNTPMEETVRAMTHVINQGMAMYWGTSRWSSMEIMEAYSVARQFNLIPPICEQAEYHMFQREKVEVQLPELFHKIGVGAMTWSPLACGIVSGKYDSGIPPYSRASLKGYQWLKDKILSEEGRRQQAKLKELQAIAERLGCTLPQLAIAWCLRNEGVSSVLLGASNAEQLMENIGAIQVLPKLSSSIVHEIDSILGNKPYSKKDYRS

On to `Cn1c(C(=O)NCC2CCCO2)cc2c(=O)[nH]c3ccccc3c21` (configuration not stated), for which the cell count in assay [1] was 334. Besides, the inhibition (as a rule, the change of the read-out against control, counted positive when it falls) in assay [1] was 11.8% (inactive); in assay [3], 47.5% (inactive); in assay [7] it was -11.9% (inactive); in assay [8] it was -5.12% (inactive). In assay [2], the inhibition of aggregation was -27.1% (inactive). The nuclei count was 114% in assay [2] and 76.8% in assay [3]. Further, the fluorescence slope in assay [4] was -0.355 (inactive); in assay [6], 0.00794 (inactive). For the same molecule, the NADPH fluorescence slope in assay [5] is -5.9e-05 (inactive).

For the molecule `CCCn1c(=N)n(CCOc2ccc(OC)cc2)c2ccccc21`, the cell count in assay [1] stood at 665. Moreover, the inhibition in assay [1] is 21.3% (inactive); in assay [3] it was 15.1% (inactive); in assay [7], 20.2% (inactive); in assay [8] it was 15.4% (inactive). In assay [2], the inhibition of aggregation was 5.9% (inactive). Further, the nuclei count in assay [2] stood at 92.6%; in assay [3], 139%. Further, the fluorescence slope in assay [4] was -0.466 (inactive); in assay [6] it was 0.00387 (inactive). For the same molecule, the NADPH fluorescence slope in assay [5] was -4.2e-05 (inactive).

`Cc1ccc(F)cc1NC(=O)Cc1nn(C)c(=O)c2ccccc12`: the cell count in assay [1] was 247. The inhibition in assay [1] was 0.9% (inactive); in assay [3] it was 17.2% (inactive); in assay [7], 7.41% (inactive); in assay [8], -19% (inactive). The inhibition of aggregation in assay [2] is 4.8% (inactive). Also, the nuclei count in assay [2] worked out at 93.3%; in assay [3], 102%. The values for the fluorescence slope in assay [4] and in assay [6] were -0.555 (inactive) and 0.00476 (inactive), respectively. The NADPH fluorescence slope in assay [5] was -2.8e-05 (inactive).

Take `COCCN1C(=O)C(=O)/C(=C(/O)c2cccc(OC)c2)C1c1ccncc1` (configuration not stated): the cell count in assay [1] turned out to be 272. The inhibition is 22.2% (inactive) in assay [1], 54.5% (inactive) in assay [3], 13.1% (inactive) in assay [7] and 15.1% (inactive) in assay [8]. In assay [2], the inhibition of aggregation is 17.9% (inactive). The nuclei count worked out at 95.1% in assay [2] and 92.1% in assay [3]. In addition, the fluorescence slope was -0.578 (inactive) in assay [4] and 0.00539 (inactive) in assay [6]. Besides, in assay [5], the NADPH fluorescence slope is -8.8e-06 (inactive).

For `CCc1nnc(NC(=O)CSc2nnc(Cc3ccccc3)n2-c2ccc(OC)cc2)s1`, in assay [1], the cell count came out at 680. The inhibition in assay [1] is -13.4% (inactive); in assay [3], 52.3% (inactive); in assay [7], 10.9% (inactive); in assay [8], 12% (inactive). The inhibition of aggregation in assay [2] is 0.3% (inactive). Also, the nuclei count in assay [2] is 102%; in assay [3] it was 105%. Also, the fluorescence slope in assay [4] is -0.45 (inactive); in assay [6], 0.00454 (inactive). Besides, the NADPH fluorescence slope in assay [5] was -5.9e-05 (inactive).

Take `O=C(COC(=O)Cc1cccc(C(F)(F)F)c1)NCC1CCCO1` (configuration not stated): the cell count in assay [1] was 704. Further, the inhibition was 3.3% (inactive) in assay [1], -199% (inactive) in assay [3], -6.76% (inactive) in assay [7] and 2.06% (inactive) in assay [8]. Besides, in assay [2], the inhibition of aggregation was 3% (inactive). The nuclei count in assay [2] was determined as 106%; in assay [3], 134%. In addition, the values for the fluorescence slope in assay [4] and in assay [6] were -0.497 (inactive) and 0.00505 (inactive), respectively. The NADPH fluorescence slope in assay [5] was -0.000214 (inactive).

Take `O=c1c[n+]([O-])c2ccccc2n1OCc1ccccn1`: in assay [1], the cell count amounted to 649. Also, the inhibition in assay [1] is -0.8% (inactive); in assay [3] it was -73% (inactive); in assay [7], -4.06% (inactive); in assay [8], -7.39% (inactive). Further, the inhibition of aggregation in assay [2] is -17.9% (inactive). The values for the nuclei count in assay [2] and in assay [3] were 103% and 106%, respectively. The fluorescence slope in assay [4] was -0.464 (inactive); in assay [6], 0.00798 (inactive). Further, the NADPH fluorescence slope in assay [5] is 2.5e-05 (inactive).

On to `Cc1nc2ccccc2c2oc(C(=O)NCc3ccccn3)cc12`, for which the cell count in assay [1] amounted to 234. Further, the inhibition in assay [1] was -3.8% (inactive); in assay [3] it was -75.8% (inactive); in assay [7], -2.75% (inactive); in assay [8], -16.5% (inactive). Also, the inhibition of aggregation in assay [2] is 17.9% (inactive). Besides, the values for the nuclei count in assay [2] and in assay [3] were 65.8% and 102%, respectively. Moreover, the figures for the fluorescence slope in assay [4] and in assay [6] were -0.397 (inactive) and 0.00573 (inactive), respectively. Further, the NADPH fluorescence slope in assay [5] is 7.6e-05 (inactive).

With `CCOC(=O)N1CCC(O)(c2cc(C)c(C)cc2C)CC1`, the cell count in assay [1] worked out at 494. The inhibition was -1.1% (inactive) in assay [1], -16% (inactive) in assay [3], 16.2% (inactive) in assay [7] and -0.7% (inactive) in assay [8]. In addition, the inhibition of aggregation in assay [2] is -15.6% (inactive). Further, the nuclei count was 93% in assay [2] and 112% in assay [3]. For the same molecule, the fluorescence slope in assay [4] was -0.316 (inactive); in assay [6], 0.00607 (inactive). Further, the NADPH fluorescence slope in assay [5] was -2.5e-05 (inactive).

As to `O=C(O)C1C2C=CC(O2)C1C(=O)NCc1ccc(Cl)cc1` (configuration not stated), the cell count in assay [1] turned out to be 714. In addition, the inhibition in assay [1] is -7.5% (inactive); in assay [3], 16.4% (inactive); in assay [7], 11.9% (inactive); in assay [8], 5.33% (inactive). Besides, in assay [2], the inhibition of aggregation was 22.6% (inactive). In addition, the nuclei count in assay [2] came out at 95.5%; in assay [3] it was 100%. Moreover, the fluorescence slope in assay [4] is -0.531 (inactive); in assay [6], 0.0043 (inactive). In addition, the NADPH fluorescence slope in assay [5] was -3.3e-05 (inactive).

Take `Cc1ccc(-c2csc3nnc(SCC(=O)NCc4ccco4)n23)cc1`: in assay [1], the cell count was found to be 656. For the same molecule, the inhibition in assay [1] is 5.2% (inactive); in assay [3], -76.9% (inactive); in assay [7] it was 17.2% (inactive); in assay [8], 19.3% (inactive). Besides, in assay [2], the inhibition of aggregation is -2.5% (inactive). The results for the nuclei count in assay [2] and in assay [3] were 101% and 94.1%, respectively. In addition, the fluorescence slope in assay [4] was -0.556 (inactive); in assay [6], 0.00536 (inactive). Further, in assay [5], the NADPH fluorescence slope is -2.1e-05 (inactive).

In the case of `Cc1cc(NS(=O)(=O)c2ccccc2)n(-c2ccccc2)n1`, the cell count in assay [1] was 395. Further, the inhibition in assay [1] was 10.8% (inactive); in assay [3] it was -59.1% (inactive); in assay [7], -0.656% (inactive); in assay [8] it was 28% (inactive). Besides, in assay [2], the inhibition of aggregation is -18.2% (inactive). For the same molecule, the nuclei count came to 94.7% in assay [2] and 106% in assay [3]. For the same molecule, the fluorescence slope in assay [4] is -0.544 (inactive); in assay [6] it was 0.00508 (inactive). Also, the NADPH fluorescence slope in assay [5] is -4.8e-05 (inactive).
